EBNA-1 inhibitor: blocks EBNA-1 binding to DNA; EBNA-1 DNA binding, fluorescence polarization; inhibition, % at 14.8 µM; AID 1950; hit rate 0.34% among 300,000; in the data active = inhibition above about 28%
ZTA counter: counter-screen for EBNA-1 inhibitors: inhibitors of Epstein-Barr virus ZTA; ZTA-DNA binding, fluorescence polarization; hit rate 0.15% among 320,000; P03206; inhibition, % at 11 µM; in the data active = inhibition above about 33%
Target sequence (P03206 whole entry, looked up): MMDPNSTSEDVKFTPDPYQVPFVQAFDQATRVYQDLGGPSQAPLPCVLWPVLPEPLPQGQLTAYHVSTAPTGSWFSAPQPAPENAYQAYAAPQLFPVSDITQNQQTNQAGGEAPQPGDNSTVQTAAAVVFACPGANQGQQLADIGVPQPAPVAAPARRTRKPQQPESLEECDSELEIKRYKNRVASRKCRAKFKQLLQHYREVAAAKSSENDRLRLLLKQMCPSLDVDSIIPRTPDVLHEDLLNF
HCV NS3 hel inh: inhibitors of Hepatitis C virus NS3 helicase. NS3 helicase DNA unwinding, Cy5 molecular beacon fluorescence. inhibition, % at 10.9 µM. hit rate 0.56% among 290,000;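 active = inhibition above the mean of all tested compounds plus 3 SD, set per campaign, cut at about 35% in these data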;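 also: 0% = DMSO wells and 100% = thioflavine S control wells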
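System: Hepatitis C virus NS3 helicase domain fragment enzyme | Reagent: Annealed dual-labelled DNA beacon duplex, ATP-started | Compound dosing: 10.9 µM single point, 0.8% DMSO | Incubation: 1 h reaction at 25 °C, ATP-initiated | Technique: Cy5 fluorescence | Evaluation: Percent inhibition from t60/t0 fluorescence ratio | Benchmarks: Low DMSO, high thioflavine S at 110 µM | Replication: Singlicate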
ALR inh: inhibitors of human sulfhydryl oxidase ALR. P55789. purified ALR, DTT oxidation, H2O2 HRP-luminol luminescence. inhibition, % (concentration not given with the values). hit rate 3.8% among 290,000. AID 485317;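 active = mean replicate inhibition above about 79%, with every replicate also reaching it, limit read from the data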
Target sequence (P55789 whole entry, looked up): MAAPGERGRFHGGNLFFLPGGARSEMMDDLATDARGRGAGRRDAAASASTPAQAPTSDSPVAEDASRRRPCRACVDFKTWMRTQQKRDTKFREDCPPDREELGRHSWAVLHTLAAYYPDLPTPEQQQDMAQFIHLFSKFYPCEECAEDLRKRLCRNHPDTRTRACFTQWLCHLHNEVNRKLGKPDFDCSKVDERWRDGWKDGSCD
PfM18AAP inh-1: PfM18AAP enzyme inhibition | hit rate 1.2% among 290,000 | recombinant PfM18AAP, H-Glu-NHMec fluorogenic cleavage | inhibition, % at 7.35 µM;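 active = inhibition above the campaign mean inhibition over all tested compounds plus 3 SD, cut at about 28% in these data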;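 also: 0% = plate median of test compound wells and 100% = 2 mM ZnCl2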
HCV core dimer: blocks dimerization of HCV core protein; TR-FRET GST/Flag-core106 dimerization, 1536-well; inhibition, % at 5 µM; hit rate 0.33% among 300,000; AID 1899;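 active = inhibition above the mean of all tested compounds plus 3 SD, set per screening campaign, cut at about 45% in these data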
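test system = GST/Flag-tagged HCV core106 proteins | probe or stimulus = Eu donor and XL665 acceptor anti-tag antibodies | times = compound-protein-antibody incubation 4 h at 22.5 °C | signal = TR-FRET, excitation 340 nm, emission 617 and 671 nm | measure = percent inhibition of core106 dimerization signal | controls = wells lacking GST-core106 and wells with excess unlabelled core106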
PfM18AAP inh-2: confirmation of Plasmodium falciparum M18 aspartyl aminopeptidase inhibitors. AID 2170. recombinant PfM18AAP, H-Glu-NHMec fluorogenic cleavage. shares compounds with PfM18AAP inh-1. inhibition, % at 7.35 µM. hit rate 28% among 2,400;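 active = mean inhibition over replicate wells above the hit cutoff set for the earlier primary screen, cut at about 29% in these data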;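 also: 0% = median of test compound wells and 100% = 2 mM ZnCl2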
CTSL1 counter: Cathepsin L (human) inhibition, confirmation; shares compounds with PfM18AAP inh-1; purified cathepsin L1, Z-Leu-Arg-MCA fluorescence; inhibition, % at 5.96 µM; 2,400 tested, under 10 active;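 active = average inhibition across replicates above the hit cutoff set in the earlier primary screen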;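 also: 0% = median of test compound wells and 100% = Z-Phe-Ala-diazomethylketone 1 µM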
An asterisk follows results filed as active; . = no result given. Compounds with a hit are over-represented: about 5.2% of the library has one in this group of screens.

SMILES | EBNA-1 inhibitor | ZTA counter | HCV NS3 hel inh | ALR inh | PfM18AAP inh-1 | HCV core dimer | PfM18AAP inh-2 | CTSL1 counter
Cc1c(NC(=O)CN2CCN(c3ccc(O)cc3)CC2)c(=O)n(-c2ccccc2)n1C | 2.8 | 20.9 | 3.9 | 98.9* | 38.8* | 2.2 | -23.9 | 2.6
N#CC1=C(N)SC(N)=C(C#N)C1c1c(Cl)cccc1Cl | 5.4 | 6.2 | 15.1 | -31.8 | 45.5* | 28.6 | -12.8 | 2.2
O=C(NN=C1CCC(=NNC(=O)c2ccccn2)CC1)c1ccccn1 | . | . | 2.7 | . | 32.4* | . | -16.9 | -1.1
CC[n+]1c(/C=C2\Sc3ccccc3N2C)ccc2cccc(C)c21 | . | . | -15.3 | . | 1.1 | . | . | .
N#CC1=C(N)SC(N)=C(C#N)C1Cc1ccccc1 | 4.6 | -11.7 | 31.3 | 13.7 | 42.9* | -0.1 | -9.2 | 0.9
COc1cc(/C=N/N2CCN(Cc3ccc(Cl)cc3)CC2)ccc1OC(C)=O | -15.7 | -3.2 | -12.8 | 44.4 | 4.8 | -9.0 | . | .
CSC1=NS(=O)(=O)c2c(C)nn(C)c2S1 | 0.3 | -13.3 | -1.8 | 72.1 | 56.8* | -7.5 | -14.1 | -6.2
COc1ccc(C(=O)NNC(=O)Nc2ccc(C)cc2)cc1 | 2.4 | -8.0 | -4.8 | 11.3 | 45.0* | -1.1 | 24.7 | 3.1
Oc1ccc(N2CCN(Cc3cc4c(cc3Br)OCCO4)CC2)cc1 | -0.3 | 3.8 | -7.7 | 92.1* | 39.0* | 7.9 | -12.9 | -1.2
COc1cccc(NC(=O)COC(=O)COc2ccccc2[N+](=O)[O-])c1 | -2.4 | 14.8 | 4.5 | -13.3 | -7.9 | 1.0 | . | .
O=C(CCn1nnnc1CN1CCOCC1)N1CCC(c2cccc(Cl)c2)C1 (centres undefined) | 6.0 | 17.7 | -2.9 | -2.5 | -3.2 | 6.9 | . | .
O=C(Cc1noc2ccccc12)NNC(=S)Nc1ccc(Cl)cc1 | 6.7 | 1.4 | 8.0 | . | 25.9 | -0.6 | . | .
CCN(CC)c1ccc2c(c1)CCCN2 | -1.6 | -11.3 | 17.4 | 96.5* | 32.2* | -18.1 | -8.3 | -3.9
COc1ccc(S(=O)(=O)N2CCCOC2CNC(=O)C(=O)NCc2cccnc2)cc1 (centres undefined) | 5.2 | -0.2 | -3.8 | -0.4 | 3.8 | 4.2 | . | .
Cc1ccc(/C=N/Nc2nc(C)cc(C)n2)cc1 | 1.6 | -0.8 | 7.7 | -10.9 | 12.1 | -1.8 | . | .
Oc1ccc(NCc2ccccc2OCc2ccccc2)cc1 | 2.5 | 10.1 | 10.4 | 9.3 | 48.9* | 1.6 | -20.7 | -2.4
Nc1cccc(S(=O)(=O)Nc2ccccc2)c1 | -8.6 | -1.8 | 6.6 | -3.5 | 1.4 | -1.6 | . | .
CCNC(=S)NNc1nc(N2CCOCC2)nc(N2CCOCC2)n1 | 2.0 | -9.9 | 7.6 | -9.8 | 46.7* | -6.4 | 29.5* | -1.3
COc1cccc(-c2nc(CS(=O)(=O)CC(=O)Nc3cc(C)ccc3C)c(C)o2)c1 | 0.8 | -2.4 | 1.0 | -2.8 | -1.4 | 16.0 | . | .
CC[n+]1c(/C=C(\C)SC)sc2ccccc21 | 3.7 | 3.4 | -8.9 | 12.8 | 44.1* | 6.4 | -24.9 | 3.5
COc1ccccc1Nc1nc(-c2cccc(N3C(=O)c4ccccc4C3=O)c2)cs1 | 9.5 | 2.0 | -15.5 | 4.3 | 4.2 | 9.9 | . | .
COc1ccc(Nc2nc3c([nH]2)c(=O)[nH]c(=O)n3C)cc1 | 2.6 | -0.1 | -0.7 | 74.2 | 35.0* | -22.6 | 11.6 | 1.3
CCS(=O)(=O)N1CCC(C(=O)Nc2ccccc2OC)CC1 | -13.6 | -12.0 | -2.4 | -3.4 | -7.0 | -10.2 | . | .
CCC/C=N/Nc1nnc(Cc2ccc(OC)c(OC)c2)c(=O)[nH]1 | 9.5 | -4.4 | -11.4 | 4.5 | 32.0* | -11.6 | -28.9 | -4.7
O=C(Nc1ccc(F)cc1)Nn1cnnc1 | 2.5 | -13.6 | 0.1 | -3.1 | 58.3* | -0.1 | 46.3* | -4.5
COc1cccc(OC)c1C(=O)NC(=O)NNc1cc(C(F)(F)F)cc(C)n1 | 2.1 | 1.4 | 1.6 | 15.2 | 40.4* | 0.1 | -0.9 | 2.8
CCCCCNS(=O)(=O)c1cc2c3c(c1)CCC(=O)N3CCC2 | -18.0 | -14.8 | -2.0 | -17.2 | 1.6 | 2.4 | . | .
CCN1CCN(c2cc(C)c3cc(NC(=O)CCC(=O)N4CCN(c5ccccc5OC)CC4)ccc3n2)CC1 | 1.3 | -5.8 | -24.1 | 47.7 | 3.0 | 1.8 | . | .
